Activity calls are given as the source filed them. The calls are words filed in the database; no cut-off is given here.
Key:
[1] = tested on: Cryptococcus gattii species complex; assay: Antimicrobial activity against Cryptococcus gattii serotype B isolate B5765 assessed as heteroresistant isolates at 2 ug/ml; assay type: functional, Cryptococcus bacillisporus
Method in brief: (§1)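 Population analysis: cells suspended in sterile saline at 1 × 10³ to 4 × 10³ CFU/ml and plated on plain YPD agar or YPD agar with various fluconazole concentrations. Plates incubated at 30°C for 72 h. The resistant subpopulation at each concentration is recorded as a percentage of the population.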

[2] = tested on: Cryptococcus gattii species complex; assay: Antimicrobial activity against Cryptococcus gattii serotype C isolate NIH257 assessed as heteroresistant isolates at 2 ug/ml; assay type: functional, Cryptococcus bacillisporus
Method in brief: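 Cell suspensions of 1 × 10^3 to 4 × 10^3 CFU/ml were made in sterile saline and plated on plain YPD agar or YPD agar with various fluconazole concentrations. Plates were incubated at 30°C for 72 h, and the percentage of resistant subpopulation emerging was recorded.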

[3] = tested on: Cryptococcus gattii species complex; assay: Antimicrobial activity against Cryptococcus gattii serotype B isolate NIH286 assessed as heteroresistant isolates at 4 ug/ml; assay type: functional, Cryptococcus bacillisporus; method in brief: as §1
[4] = tested on: Cryptococcus gattii species complex; assay: Antimicrobial activity against Cryptococcus gattii serotype B isolate NIH771 assessed as heteroresistant isolates at 4 ug/ml; assay type: functional, Cryptococcus bacillisporus
Method in brief: (§2)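 Population analysis: saline cell suspensions (1 × 103 to 4 × 10^3 CFU/ml) plated on plain YPD agar or YPD agar with various fluconazole concentrations; growth recorded after 72 h at 30°C; percentage of resistant subpopulation at each drug level calculated relative to drug-free plate growth.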

[5] = tested on: Cryptococcus gattii species complex; assay: Antimicrobial activity against Cryptococcus gattii serotype C isolate NIH187 assessed as concentration required for heteroresistance; assay type: functional, Cryptococcus bacillisporus
[6] = tested on: Cryptococcus gattii species complex; assay: Antimicrobial activity against Cryptococcus gattii serotype C isolate NIH298 assessed as concentration required for heteroresistance; assay type: functional, Cryptococcus bacillisporus
Method in brief: (§3)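 […] on YPD agar at 4 to 128 μg/ml. The lowest drug concentration at which minor resistant subpopulations emerged within the patch was scored as the strain's level of heteroresistance.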

[7] = tested on: Cryptococcus gattii species complex; assay: Antimicrobial activity against Cryptococcus gattii serotype C isolate NIH917 assessed as concentration required for heteroresistance; assay type: functional, Cryptococcus bacillisporus; method in brief: as §3
[8] = tested on: Cryptococcus gattii species complex; assay: Antimicrobial activity against Cryptococcus gattii serotype B isolate NIH412 assessed as heteroresistant isolates at 2 ug/ml; assay type: functional, Cryptococcus bacillisporus; method in brief: as §1
[9] = tested on: Cryptococcus gattii species complex; assay: Antimicrobial activity against Cryptococcus gattii serotype B isolate NIH535 assessed as heteroresistant isolates at 2 ug/ml; assay type: functional, Cryptococcus bacillisporus; method in brief: as §1
[10] = tested on: Cryptococcus gattii species complex; assay: Antimicrobial activity against Cryptococcus gattii serotype B isolate NIH189 assessed as heteroresistant isolates at 2 ug/ml; assay type: functional, Cryptococcus bacillisporus; method in brief: as §1
[11] = tested on: Cryptococcus gattii species complex; assay: Antimicrobial activity against Cryptococcus gattii serotype B isolate NIH184 assessed as concentration required for heteroresistance; assay type: functional, Cryptococcus bacillisporus
Method in brief: (§4)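 Fluconazole spot test: 10-fold serial dilutions of each single-colony-purified strain spotted on YPD agar alone and YPD agar with fluconazole at 4 to 128 μg/ml. The level of heteroresistance to fluconazole (LHF) is the lowest drug concentration at which minor resistant subpopulations emerge within the spot.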

[12] = tested on: Cryptococcus gattii species complex; assay: Antimicrobial activity against Cryptococcus gattii serotype B isolate NIH767 assessed as concentration required for heteroresistance; assay type: functional, Cryptococcus bacillisporus; method in brief: as §4
[13] = tested on: Cryptococcus gattii species complex; assay: Antimicrobial activity against Cryptococcus gattii serotype B isolate NIH771 assessed as concentration required for heteroresistance; assay type: functional, Cryptococcus bacillisporus; method in brief: as §4
[14] = tested on: Cryptococcus gattii species complex; assay: Antimicrobial activity against Cryptococcus gattii serotype B isolate RB-3 assessed as concentration required for heteroresistance; assay type: functional, Cryptococcus bacillisporus
[15] = tested on: Cryptococcus gattii species complex; assay: Antimicrobial activity against Cryptococcus gattii serotype B isolate RB-4 assessed as concentration required for heteroresistance; assay type: functional, Cryptococcus bacillisporus
[16] = tested on: Cryptococcus gattii species complex; assay: Antimicrobial activity against Cryptococcus gattii serotype B isolate RB-9 assessed as concentration required for heteroresistance; assay type: functional, Cryptococcus bacillisporus
[17] = tested on: Cryptococcus gattii species complex; assay: Antimicrobial activity against fluconazole-resistant Cryptococcus gattii serotype B isolate RB14 at 256 ug/ml; assay type: functional, organism-based; details: Cryptococcus bacillisporus
[18] = tested on: Cryptococcus gattii species complex; assay: Antimicrobial activity against Cryptococcus gattii serotype B isolate NIH200 assessed as concentration required for heteroresistance; assay type: functional, Cryptococcus bacillisporus; method in brief: as §4
[19] = tested on: Cryptococcus gattii species complex; assay: Antimicrobial activity against Cryptococcus gattii serotype C isolate NIH403 assessed as concentration required for heteroresistance; assay type: functional, Cryptococcus bacillisporus; method in brief: as §3
[20] = tested on: Cryptococcus bacillisporus; assay: Antimicrobial activity against Cryptococcus gattii serotype C isolate NIH191 assessed as heteroresistant isolates at 16 ug/ml; assay type: functional; method in brief: as §2
[21] = tested on: Cryptococcus gattii species complex; assay: Antimicrobial activity against Cryptococcus gattii serotype B isolate NIH286 assessed as heteroresistant isolates at 32 ug/ml; assay type: functional, Cryptococcus bacillisporus; method in brief: as §1
[22] = tested on: Cryptococcus gattii species complex; assay: Antimicrobial activity against Cryptococcus gattii serotype C isolate NIH18 assessed as heteroresistant isolates at 32 ug/ml; assay type: functional, Cryptococcus bacillisporus, serotype B isolate  NIH18; method in brief: as §2
[23] = tested on: Cryptococcus gattii species complex; assay: Antimicrobial activity against Cryptococcus gattii serotype C isolate H0058-1-818 assessed as heteroresistant isolates at 32 ug/ml; assay type: functional, Cryptococcus bacillisporus; method in brief: as §2
[24] = tested on: Cryptococcus gattii species complex; assay: Antimicrobial activity against Cryptococcus gattii serotype B isolate NIH189 assessed as heteroresistant isolates at 8 ug/ml; assay type: functional, Cryptococcus bacillisporus; method in brief: as §1
[25] = tested on: Cryptococcus gattii species complex; assay: Antimicrobial activity against Cryptococcus gattii serotype B isolate B5765 assessed as heteroresistant isolates at 8 ug/ml; assay type: functional, Cryptococcus bacillisporus; method in brief: as §1
[26] = tested on: Cryptococcus gattii species complex; assay: Antimicrobial activity against Cryptococcus gattii serotype B isolate RAM15 assessed as heteroresistant isolates at 16 ug/ml; assay type: functional, Cryptococcus bacillisporus; method in brief: as §2

OC(Cn1cncn1)(Cn1cncn1)c1ccc(F)cc1F [FLUCONAZOLE] gave an Activity [1] of 100%, an Activity [2] of 100% and an Activity [3] of 100%. The Activity [4] was 100%, the Activity [5] was 32 µg/mL and the Activity [6] was 32 µg/mL. For the same molecule, the Activity [7] was 32 µg/mL, the Activity [8] was 100% and the Activity [9] was 100%. It also gave an Activity [10] of 100%, an Activity [11] of 16 µg/mL and an Activity [12] of 32 µg/mL. The Activity [13] was 32 µg/mL, the Activity [14] was 8 µg/mL and the Activity [15] was 32 µg/mL. For the same molecule, the Activity [16] was 32 µg/mL, the Activity [17] was “inactive” and the Activity [18] was 4 µg/mL. The Activity [19] was 16 µg/mL, the Activity [20] was 100% and the Activity [21] was 0.06%. It also gave an Activity [22] of 0.44%, an Activity [23] of 16% and an Activity [24] of 100%. The Activity [25] was 100% and the Activity [26] was 100%.
